TDP2 absorb: TDP2 (human) inhibition, absorbance primary screen; recombinant TDP2, T5PNP hydrolysis, p-nitrophenol absorbance 415 nm; 370,000 tested, 0.34% active; inhibition, % at 12.8 µM; O95551;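 active = inhibition above the mean of all tested compounds plus 3 SD, set per campaign, cut at about 25% in these data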;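 also: 0% = DMSO with enzyme and 100% = buffer with substrate but no TDP2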
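Assay system: recombinant human TDP2 / Reagent: T5PNP substrate at 5 mM, a TopII-DNA adduct mimic / Measured by: epi absorbance from released p-nitrophenol / Evaluation: % inhibition relative to enzyme-containing and enzyme-free wells / Control set: enzyme-free and DMSO wells / Replicates: each compound tested once, singlicate / Schedule: enzyme reaction with compound for 2 h at 37 °C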
PAD4 FP inh: PAD4 (human) enzyme inhibition; inhibition, % at 6.36 µM; AID 485272; 330,000 tested, 0.41% active; recombinant PAD4, RCA probe fluorescence polarization;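 active = percent inhibition above a cutoff equal to the mean of all tested compounds plus 3 SD, cut at about 15% in these data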;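 also: 0% = PAD4 with RCA probe and DMSO and 100% = probe without PAD4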
Target sequence (Q9UM07 whole entry, looked up): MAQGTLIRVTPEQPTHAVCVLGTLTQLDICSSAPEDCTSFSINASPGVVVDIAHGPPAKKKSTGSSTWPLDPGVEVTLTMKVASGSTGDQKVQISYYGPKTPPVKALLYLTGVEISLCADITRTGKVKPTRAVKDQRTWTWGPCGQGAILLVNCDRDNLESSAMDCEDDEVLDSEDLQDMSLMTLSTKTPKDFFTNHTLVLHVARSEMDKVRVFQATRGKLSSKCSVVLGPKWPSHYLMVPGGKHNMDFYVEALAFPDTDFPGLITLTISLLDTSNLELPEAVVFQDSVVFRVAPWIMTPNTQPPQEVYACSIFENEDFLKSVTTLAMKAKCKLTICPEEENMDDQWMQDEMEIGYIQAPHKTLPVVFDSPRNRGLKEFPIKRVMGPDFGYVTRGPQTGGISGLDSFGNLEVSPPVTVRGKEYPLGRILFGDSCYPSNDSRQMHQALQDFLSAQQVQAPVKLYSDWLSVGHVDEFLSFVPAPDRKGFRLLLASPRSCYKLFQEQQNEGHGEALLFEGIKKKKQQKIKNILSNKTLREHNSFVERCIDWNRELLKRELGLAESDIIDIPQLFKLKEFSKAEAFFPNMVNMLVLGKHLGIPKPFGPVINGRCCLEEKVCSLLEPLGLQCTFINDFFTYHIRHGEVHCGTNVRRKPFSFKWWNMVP
GSTO1 counter: GSTO1 inhibition, counter-screen for RBBP9 inhibitors | recombinant GSTO1, activity-based probe fluorescence polarization | AID 1974 | 300,000 tested, 1.1% active | inhibition, % at 5.96 µM | P78417;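 active = inhibition above the campaign mean inhibition plus 3 SD, cut at about 35% in these data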;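 also: 0% = GSTO1-1 with DMSO and 100% = wells lacking GSTO1-1 enzyme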
PRMT1 inh: PRMT1 (human) inhibition, primary screen. Q99873. recombinant PRMT1, activity-based probe fluorescence polarization. inhibition, % at 2.79 µM. 370,000 tested, 1.3% active. AID 652257;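 active = inhibition above about 21% made by adding two undisclosed values, limit read from the data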
eLon inh: inhibitors of E. coli Lon protease; P0A9M0; 360,000 tested, 0.42% active; inhibition, % at 7.94 µM; purified E. coli Lon protease, fluorescence polarization; AID 602123; in the data active = inhibition above about 13%, passing the limit was not always enough;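 also: 0% = enzyme with probe and DMSO and 100% = no enzyme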
Active calls of the source: *; nt = no result shown. Hits are enriched below; roughly 2.5% of the tested compounds scored in any of these assays.

SMILES	TDP2 absorb	PAD4 FP inh	GSTO1 counter	PRMT1 inh	eLon inh
NC(=O)c1ccc(SCC(=O)OCC(=O)N2CCN(C(=O)c3ccco3)CC2)c([N+](=O)[O-])c1	2	0	4	22*	1
C1=CC2c3ccccc3NC(c3ccncc3)C2C1 (stereo unspecified)	12	-9	47*	23*	-3
O=c1[nH][nH]c2c(N=Cc3ccccc3O)ccc(F)c12	nt	nt	nt	nt	25*
Cc1ccc(-n2c(SCC(=O)NN=Cc3c[nH]c4ccccc34)nnc2-c2ccccc2)cc1	-9	nt	nt	1	nt
COP(=O)(OC)c1ccc(NCc2cc(O)ccc2O)cc1	-5	nt	nt	22*	28
Cc1cnc(C)c(Nc2nc(C(N)Cc3ccc(Cl)cc3)cs2)n1 (stereo unspecified)	-13	nt	nt	25*	-3
CCOC(=O)N1CCN(C(=O)C[C@H]2C[C@@]3(C(=O)OC)C(=C[C@H](C(C)C)O[C@@H]3C3CC3)N(Cc3cccc4ccccc34)C2=O)CC1	1	nt	nt	4	nt
CCn1ccc(C(=O)NC2C(=O)N3C(C(=O)O)=C(C)CSC23)n1 (stereo unspecified)	1	2	-4	7	-6
N=C1/C(=C/c2ccc(-c3cccc(C(=O)O)c3)o2)C(=O)N=C2SC(CC(=O)N3CCOCC3)=NN12	16	-2	-33	10	-45
Cc1nc(SC2CC(=O)N(c3cc(Cl)cc(Cl)c3)C2=O)nc2c1CCCC2 (stereo unspecified)	0	-3	1	24*	-3
O=S(=O)(Nc1c(O)ccc2ccccc12)c1ccccc1	1	-17	24	17	14
O=C(O)CC1S/C(=N/N=C/c2ccc(-c3ccc(Cl)c([N+](=O)[O-])c3)o2)NC1=O (stereo unspecified)	1	5	37*	6	3
CCn1c(CCNC(=O)c2cccs2)nnc1SCC(=O)c1ccc(OC)cc1	-8	-12	4	22*	-5
COC(=O)C(CC(=O)c1ccc(C)cc1)n1nc(C)cc1C (stereo unspecified)	-1	1	4	9	3
Cc1c(N2C(=O)c3ccc4c5c(ccc(c35)C2=O)CC4)c(=O)n(-c2ccccc2)n1C	nt	1	36*	nt	-10
CCOC(=O)c1ccc(NC(=O)Cn2ncc(Cl)c(Cl)c2=O)cc1	-3	-6	4	25*	-2
O=C(Nc1ccc(O)cc1)C1CC=CCC1 (stereo unspecified)	-2	5	37*	4	-1
COc1ccc(CCC(=O)Nc2ccc3c(c2)OCO3)cc1OC	7	-4	35*	-3	-3
CCCOc1ccc(N2C(=O)CC(N(CCC)C(=O)CCC(=O)O)C2=O)cc1 (stereo unspecified)	6	1	-5	0	2
O=C(NCCN1CCC(Cc2ccccc2)CC1)C1CCCN(S(=O)(=O)c2ccc([N+](=O)[O-])cc2)C1 (stereo unspecified)	4	nt	nt	0	nt
CCCC(C(=O)NC1CCCCC1)N(Cc1ccco1)C(=O)CNS(=O)(=O)c1ccccc1 (stereo unspecified)	1	1	-10	-1	1
O=C(NC1CC1)C1Nc2ccc(OC(F)(F)F)cc2C2C=CCC12 (stereo unspecified)	8	1	-3	22*	-1
Cc1cc(C(=O)COc2cccc([N+](=O)[O-])c2)c(C)n1C1CC1	5	-1	nt	0	-6
Cc1ccc(N2C3=C(C(=O)CC(C)(C)C3)C(c3cn(C)nc3C)C3=C2CC(C)(C)CC3=O)cc1	-6	10	2	14	80*
COC(=O)C1CN(Cc2cn(CCC3OCCO3)nn2)CCS(=O)(=O)N1Cc1ccc(Cl)cc1 (stereo unspecified)	1	nt	nt	7	nt
SMILES	TDP2 absorb	PAD4 FP inh	GSTO1 counter	PRMT1 inh	eLon inh
C=CCNC1=C(Cl)C(=O)c2ccccc2C1=O	9	-1	68*	-1	3
Cc1ccc(S(=O)(=O)N2[C@@H](c3ccccc3)C(C(=O)O)=CC[C@H]2c2ccc(C(C)C)cc2)cc1	-11	4	-18	6	-3
CCN1CCN(Cc2c(O)ccc3c2O/C(=C\c2ccccc2)C3=O)CC1	-10	0	4	14	-47
Cc1cc(-n2c(C)cc(C(=O)CCl)c2C)no1	9	3	83*	3	10
CC(=O)c1c(C)cc(C)c(CSc2nnc(-c3ccco3)o2)c1C	3	3	35*	-1	0
O=c1cc(-c2ccc(C3CCCCC3)cc2)[nH][nH]1	3	-18	19	1	-17
O=C(CCl)Nc1c(C(=O)Nc2ccc3c(c2)OCCO3)oc2ccccc12	7	-4	36*	2	-4
CN(c1ccc(NC(=O)CCc2c[nH]c3ccccc23)cc1)c1ccccn1	7	nt	nt	0	nt
O=C(/C=C/c1ccc([N+](=O)[O-])s1)N1CCCCC1	-10	-5	35*	-5	0
O=C(NC1C(=O)NNC1c1ccccc1)c1ccccc1 (stereo unspecified)	15	-11	8	5	-3
C=CCN1[C@H](CC(C)C)COc2cccc(N3CCSCC3)c2S1(=O)=O	6	nt	nt	5	nt
Cc1ccc(NC(=O)COn2nnc3ccc(S(=O)(=O)N(C)C)cc32)cc1F	-12	2	36*	0	-3
CCOC(=O)c1cc(C#N)c(SC(C)C(=O)NC2CCCCC2)nc1C (stereo unspecified)	-11	0	nt	-2	-2
CCCCN(C(=O)C1=COCCO1)c1c(N)n(Cc2ccccc2)c(=O)[nH]c1=O	-1	-2	7	2	-1
O=c1cc(O)n(C2CCCCCC2)c(=O)[nH]1	-6	-1	36*	24*	-35
O=C1N2Cc3ccccc3C2CS(=O)(=O)N1Cc1ccccc1 (stereo unspecified)	3	nt	nt	-1	nt
Cc1nnsc1S(=O)c1ccc(Cl)c(Cl)c1 (stereo unspecified)	-17	3	-1	3	-4
CN(CCOC(=O)c1cc2ccccc2o1)C1CN(Cc2cn(Cc3cccc(F)c3)nn2)S(=O)(=O)C1 (stereo unspecified)	-4	nt	nt	3	nt
CCOC(=O)c1c2c(n(C)c1C)C(=O)C(=O)c1ccc(Br)cc1-2	-3	-3	72*	0	-1
COc1ccc(CCNC(=O)c2ccccc2C(=O)NCCc2ccc(OC)cc2)cc1	-8	0	11	4	-3
CCN1C(=O)c2ccccc2S(=O)c2ccc(C(=O)NCc3ccccn3)cc21 (stereo unspecified)	4	4	37*	-2	-4
COC(=O)CCCC1=CC2=C(c3ccccc3)C(=O)C(C)(OC(=O)C3CCCC3)C(=O)C2=CN1c1ccccc1 (stereo unspecified)	16	-8	35*	1	10
COc1ccc(CNC(=O)CSc2nc3[nH]ncc3c(=O)n2-c2ccccc2Br)cc1	nt	-2	42*	nt	nt
CN(C)c1ccc(Cc2cc3c(O)ccc(O)c3cc(Cc3ccc(N(C)C)cc3)c2=O)cc1	10	nt	nt	79*	17
CC1(C)NC(=O)N(c2ccc([N+](=O)[O-])c(C(F)(F)F)c2)C1=O	5	4	2	-3	1
COc1ccc(C2CC(=O)N3CN(c4ccccc4F)CSC3=C2C#N)cc1OC (stereo unspecified)	7	3	-1	19	-12
S=C(Nc1ccccc1)N1N=C(c2cccs2)CC1c1cccs1 (stereo unspecified)	14	-5	-5	-2	1
CO[C@@H]1CN(C)C(=O)c2ccc(NC(=O)c3ccccc3F)cc2OC[C@@H](C)N(CC2CCOCC2)C[C@@H]1C	-18	nt	nt	-3	nt

High-throughput results: PubChem BioAssay, The Scripps Research Institute Molecular Screening Center
